Measured values: ChEMBL document CHEMBL1157029, “Synthesis, characterization and in vitro pharmacology of novel pregabalin derivatives” (Eur J Med Chem, 2010)

organism: Rattus norvegicus; assay: Inhibition of [3H]gabapentin binding to voltage gated calcium channel alpha2delta from rat cerebral cortex at 10 uM by scintillation counting; assay type: tissue-based
In short: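 Single test concentration, in duplicate. Membranes were incubated 60 min at 22 °C with 10 nM [3H]gabapentin in 10 mM Hepes/Tris pH 7.4. Nonspecific binding was defined with excess unlabelled gabapentin, and filters were counted by scintillation. Compound came from DMSO stock with a final 100-fold dilution in the well. Result given as % inhibition of control specific binding.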

Row | SMILES | inhibition
1 | CC(C)C[C@H](CN)CC(=O)N[C@H]1C(O)O[C@H](CO)[C@H](O)[C@@H]1O (some centres undefined) | 9%
2 | CC(C)C[C@H](CN)CC(=O)NCCc1c[nH]c2ccccc12 | 18%
3 | CC(C)C[C@H](CN)CC(=O)NCCc1c[nH]c2ccc(O)cc12 | 51%
4 | CC(C)C[C@H](CN)CC(=O)N[C@@H]1O[C@H](CO)[C@@H](O)[C@H](O)[C@H]1O | 17%
5 | CC(C)C[C@H](CN)CC(=O)N[C@@H]1C(O)O[C@H](CO)[C@@H](O)[C@@H]1O (some centres undefined) | 14%
6 | CC(C)C[C@H](CN)CC(=O)O | 92%
7 | CC(C)C[C@H](CN)CC(=O)N[C@H]1C(O)O[C@H](CO)[C@@H](O)[C@@H]1O (some centres undefined) | 18%

target: not listed separately; assay: Displacement of [3H]gabapentin binding to voltage gated calcium channel alpha2delta from rat cerebral cortex by scintillation counting; assay type: tissue-based
In short: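 Membranes were incubated 60 min at 22 °C with 10 nM [3H]gabapentin ± test compound in 10 mM Hepes/Tris pH 7.4. Nonspecific binding was taken with excess unlabelled gabapentin. Filter-bound radioactivity was counted by scintillation. Compounds were diluted from DMSO stocks, 100-fold into the well. Duplicates. IC50 came from a competition curve of specific binding; gabapentin was the reference in each run.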

Row | SMILES | IC50 | Ki
8 | CC(C)C[C@H](CN)CC(=O)NCCc1c[nH]c2ccc(O)cc12 | 13 µM | 11 µM
